A short description of experiment [1]: Negative ionotropic activity in potassium depolarized guinea pig longitudinal smooth muscle assessed as inhibition of calcium-induced contraction. Type of experiment: functional, Cavia porcellus.
Experiment [2] can be described thus: Bronchodilatory activity in guinea pig trachea assessed as inhibition of carbachol-induced contraction at 10^-5 M. Type of experiment: functional. To be noted: Cavia porcellus.
Experiment [3] in a line: Binding affinity to CFTR F508 deletion mutant expressed in forskolin-stimulated FRT cells assessed as increase in iodine influx measured as YFP quenching rate after 24 hrs by fluorescence assay. Type of experiment: cell-based. In outline:
(§1)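 ΔF508-CFTR and halide-sensitive YFP coexpressed in FRT cells, held at 27 °C for 24 h for rescue, then stimulated 30–40 min with 20 μM forskolin with or without compound at 0.2, 2 and 20 μM. Fluorescence read before and after I– addition (100 mM final). Normalized decay fitted exponentially for maximal quenching rate; dose–response fitted with Hill equation for potency and maximal effect. Three independent determinations.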

For experiment [4], the system named is Aorta. Put plainly: Vasorelaxant activity in potassium depolarized guinea pig aortic strip assessed as inhibition of calcium-induced contraction at 10^-5 M. Type of experiment: functional. Conditions: Cavia porcellus. In outline: (§2)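 Guinea pig aortic strips depolarized with 80 mM K+, with cumulative drug addition. Relaxation given as mean ± SEM. […] Student's t-test against control, P < 0.05.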

A short description of experiment [5]: Negative chronotropic activity against potassium-induced contraction in guinea pig right atrium assessed as decrease atrial rate at 5 X 10^-6 M relative to control. Type of experiment: functional. Conditions: Cavia porcellus, Cardiac atrium. Summed up:
(§3)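 Spontaneously beating isolated guinea pig right atrium, pretreatment rate 165–190 beats/min. Drugs added cumulatively. Decrease in atrial rate expressed as percent change from control, n = 7–8. […] Control versus treated tested at each concentration by Student's t-test, P < 0.05. Mean ± SEM.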

Experiment [6] can be described thus: Negative ionotropic activity against potassium-induced contraction in guinea pig left atrium assessed as […] at 10^-6 M relative to control. Type of experiment: functional. To be noted: Cavia porcellus, Cardiac atrium. In outline: (§4)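 Isolated guinea pig left atrium paced at 1 Hz. Drugs added cumulatively. Negative inotropic effect expressed as percent change from control, n = 5–6. […] Student's t-test against control at each concentration, P < 0.05. Mean ± SEM.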

The subject of experiment [7] is Cystic fibrosis transmembrane conductance regulator (Homo sapiens), P13569 [F508del]. Put plainly: Activity at CFTR F508 deletion mutant expressed in forskolin-stimulated FRT cells assessed as maximal increase in iodine influx measured as YFP quenching rate after 24 hrs by fluorescence assay. Type of experiment: cell-based. In outline: as §1
The nature of experiment [8]: Negative ionotropic activity against potassium-induced contraction in guinea pig left atrium assessed as decrease in developed tension. To be noted: Cavia porcellus, Cardiac atrium.
For experiment [9], the species on record is Cavia porcellus. Kind of experiment: Negative ionotropic activity in potassium depolarized guinea pig longitudinal smooth muscle assessed as inhibition of calcium-induced contraction at 10^-5 M. Type of experiment: functional.
The subject of experiment [10] is Cystic fibrosis transmembrane conductance regulator (Homo sapiens), P13569 [F508del]. Put plainly: Activity at CFTR F508 deletion mutant expressed in forskolin-stimulated FRT cells assessed as maximal increase in iodine influx measured as YFP quenching rate at 0.2 uM after 24 hrs by fluorescence assay. Type of experiment: cell-based. Summed up: as §1
The test system of experiment [11] is Aorta. Put plainly: Vasorelaxant activity in potassium depolarized guinea pig aortic strip assessed as inhibition of calcium-induced contraction. Type of experiment: functional, tissue-based. Conditions: Cavia porcellus. In outline:
as §2

The species named for experiment [12] is Cavia porcellus. Kind of experiment: Negative ionotropic activity in potassium depolarized guinea pig longitudinal smooth muscle assessed as inhibition of calcium-induced contraction at 10^-8 M. Type of experiment: functional.
The nature of experiment [13]: Negative ionotropic activity against potassium-induced contraction in guinea pig left atrium assessed as […] at 10^-4 M relative to control. Type of experiment: functional. Conditions: Cavia porcellus, Cardiac atrium. Summed up: as §4
Experiment [14] deals with Aorta. Put plainly: Vasorelaxant activity in potassium depolarized guinea pig aortic strip assessed as inhibition of calcium-induced contraction at 10^-6 M. Type of experiment: functional. Conditions: Cavia porcellus. Summed up:
as §2

Experiment [15] in a line: Negative chronotropic activity against potassium-induced contraction in guinea pig right atrium assessed as decrease atrial rate at 10^-4 M relative to control. Type of experiment: functional. Conditions: Cavia porcellus, Cardiac atrium. In outline:
as §3

Experiment [16] concerns Aorta. Put plainly: Vasorelaxant activity in potassium depolarized guinea pig aortic strip assessed as inhibition of calcium-induced contraction at 5 X 10^-7 M. Type of experiment: functional. To be noted: Cavia porcellus. Summed up:
as §2

Experiment [17] can be described thus: Negative ionotropic activity against potassium-induced contraction in guinea pig left atrium assessed as […] at 10^-5 M relative to control. Type of experiment: functional. Conditions: Cavia porcellus, Cardiac atrium. In outline: as §4
Experiment [18] in a line: Negative chronotropic activity against potassium-induced contraction in guinea pig right atrium assessed as decrease atrial rate at 10^-7 M relative to control. Type of experiment: functional. To be noted: Cavia porcellus, Cardiac atrium. Summed up:
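Isolated spontaneously beating guinea pig right atrium with pretreatment heart rate of 165–190 beats/min. Compound was added cumulatively. Atrial rate decrease at the stated concentration is given as percent change from control, mean ± SEM, n = 7–8. Control versus treated values at each concentration were compared by Student's t-test at P < 0.05.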

Experiment [19] is described as follows: Bronchodilatory activity in guinea pig trachea assessed as inhibition of carbachol-induced contraction. Type of experiment: functional, tissue-based, Cavia porcellus.
A short description of experiment [20]: Ratio EC50 for nifedipine to compound for negative […] activity against potassium-induced contraction in left atrium of guinea pig. Type of experiment: functional, Cavia porcellus, Cardiac atrium.
Experiment [21] can be described thus: Negative ionotropic activity against potassium-induced contraction in guinea pig left atrium assessed as […] at 10^-7 M relative to control. Type of experiment: functional. To be noted: Cavia porcellus, Cardiac atrium. In outline:
as §4

The subject of experiment [22] is Aorta. Kind of experiment: Vasorelaxant activity in potassium depolarized guinea pig aortic strip assessed as inhibition of calcium-induced contraction at 10^-4 M. To be noted: Cavia porcellus. Type of experiment: functional. In outline:
as §2

A short description of experiment [23]: Negative ionotropic activity against potassium-induced contraction in guinea pig left atrium assessed as […] at 5 X 10^-6 M relative to control. Type of experiment: functional. Conditions: Cavia porcellus, Cardiac atrium. In outline: as §4
The species entered for experiment [24] is Cavia porcellus. Put plainly: Negative ionotropic activity in potassium depolarized guinea pig longitudinal smooth muscle assessed as inhibition of calcium-induced contraction at 5 X 10^-5 M. Type of experiment: functional.
Experiment [25] deals with Aorta. Kind of experiment: Vasorelaxant activity in potassium depolarized guinea pig aortic strip assessed as inhibition of calcium-induced contraction at 5 X 10^-5 M. Type of experiment: functional. To be noted: Cavia porcellus. Summed up:
as §2

The nature of experiment [26]: Negative chronotropic activity against potassium-induced contraction in guinea pig right atrium assessed as decrease atrial rate. To be noted: Cavia porcellus, Cardiac atrium. Type of experiment: functional, tissue-based. In outline: as §3
For experiment [27], the species on record is Cavia porcellus. Put plainly: […] activity in potassium depolarized guinea pig longitudinal smooth muscle assessed as inhibition of calcium-induced contraction at 5 X 10^-9 M. Type of experiment: functional.
Experiment [28] is filed under the species Cavia porcellus. Put plainly: Negative ionotropic activity in potassium depolarized guinea pig longitudinal smooth muscle assessed as inhibition of calcium-induced contraction at 10^-7 M. Type of experiment: functional.
A short description of experiment [29]: Bronchodilatory activity in guinea pig trachea assessed as inhibition of carbachol-induced contraction at 10^-4 M. To be noted: Cavia porcellus. Type of experiment: functional.
The nature of experiment [30]: Negative chronotropic activity against potassium-induced contraction in guinea pig right atrium assessed as decrease atrial rate at 10^-6 M relative to control. Type of experiment: functional. To be noted: Cavia porcellus, Cardiac atrium. Summed up: as §3

The source made the active and inactive calls. The rule behind the calls is not given here.

Chain of Cystic fibrosis transmembrane conductance regulator (Homo sapiens), P13569 [F508del] (P13569 as listed by the source): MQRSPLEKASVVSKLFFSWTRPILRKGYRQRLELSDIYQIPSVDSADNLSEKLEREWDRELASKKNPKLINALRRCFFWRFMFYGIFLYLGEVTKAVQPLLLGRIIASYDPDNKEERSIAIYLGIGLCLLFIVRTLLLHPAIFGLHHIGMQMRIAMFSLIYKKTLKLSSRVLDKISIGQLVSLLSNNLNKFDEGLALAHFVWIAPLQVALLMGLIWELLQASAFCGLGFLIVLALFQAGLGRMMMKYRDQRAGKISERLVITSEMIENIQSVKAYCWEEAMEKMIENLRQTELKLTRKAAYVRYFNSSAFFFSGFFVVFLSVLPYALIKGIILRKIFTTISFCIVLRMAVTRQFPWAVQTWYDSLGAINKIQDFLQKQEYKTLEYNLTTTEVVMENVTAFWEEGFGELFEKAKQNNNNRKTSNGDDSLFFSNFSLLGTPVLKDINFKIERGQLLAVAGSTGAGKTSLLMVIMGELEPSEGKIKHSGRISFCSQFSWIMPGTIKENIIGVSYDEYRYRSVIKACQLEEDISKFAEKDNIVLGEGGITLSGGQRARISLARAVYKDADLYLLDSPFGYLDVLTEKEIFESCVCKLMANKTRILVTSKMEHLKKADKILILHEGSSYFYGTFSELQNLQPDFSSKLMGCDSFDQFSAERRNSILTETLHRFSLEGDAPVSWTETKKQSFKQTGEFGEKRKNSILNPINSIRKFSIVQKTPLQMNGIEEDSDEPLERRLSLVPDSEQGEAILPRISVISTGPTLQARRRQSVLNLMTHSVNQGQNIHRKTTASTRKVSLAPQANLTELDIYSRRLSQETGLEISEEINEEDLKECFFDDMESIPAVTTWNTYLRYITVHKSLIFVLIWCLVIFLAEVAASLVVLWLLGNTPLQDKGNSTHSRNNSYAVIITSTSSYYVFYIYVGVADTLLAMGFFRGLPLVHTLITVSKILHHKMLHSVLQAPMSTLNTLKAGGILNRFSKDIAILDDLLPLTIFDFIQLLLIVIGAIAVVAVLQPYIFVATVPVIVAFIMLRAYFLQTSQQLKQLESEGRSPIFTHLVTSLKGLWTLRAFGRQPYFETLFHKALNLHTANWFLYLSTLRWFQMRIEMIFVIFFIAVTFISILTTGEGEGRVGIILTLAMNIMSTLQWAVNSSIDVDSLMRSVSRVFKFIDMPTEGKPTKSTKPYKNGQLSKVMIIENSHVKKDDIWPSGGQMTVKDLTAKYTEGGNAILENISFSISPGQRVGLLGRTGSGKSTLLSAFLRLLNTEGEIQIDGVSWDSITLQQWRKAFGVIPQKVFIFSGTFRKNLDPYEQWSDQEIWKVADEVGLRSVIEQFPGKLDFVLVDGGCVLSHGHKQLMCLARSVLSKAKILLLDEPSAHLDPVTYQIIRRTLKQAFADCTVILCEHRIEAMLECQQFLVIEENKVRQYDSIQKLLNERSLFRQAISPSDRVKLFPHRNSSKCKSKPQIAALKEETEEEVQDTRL

Regarding `CCOC(=O)C1=C(C)NC(C)=C(C(=O)OCC)C1c1cccc(Oc2ccccc2)c1`, in experiment [1], the IC50 amounted to 230 nM. The values for the inhibition at 10 µM (in [2]; with Aorta [4]) were 30% and 17%, respectively. In experiment [3], the Kd was found to be 0.37 µM. The inhibition at 5 µM in [5] came out at 38%. For the same compound, the inhibition at 1 µM in experiment [6] was 80%. The Emax in [7] stood at 62 ms-1. For the same compound, in experiment [8], the EC50 is 29 nM. Besides, the inhibition in the experiment filed under Cavia porcellus [9] turned out to be 83%.
Take `COC(=O)C1=C(C)NC(C)=C(C(=O)OC)C1c1c(-c2ccc(OC(F)(F)F)cc2)nc2sccn12`: the figures for the IC50 (in experiment [1]; with Aorta [11]) were 3.3 nM and 16 nM, respectively. Moreover, in [2], the inhibition at 10 µM turned out to be 26%. In addition, the result in [10] was inactive. Also, the Kd in experiment [3] turned out to be 3.5 µM. In addition, the inhibition in the experiment listed under Cavia porcellus [12] came to 73%. Also, the values for the inhibition at 100 µM in experiment [13] and in [15] were 89% and 33%, respectively. The Emax in experiment [7] was 64 ms-1. For the same compound, the EC50 in experiment [8] was 2330 nM. Also, in the experiment with Aorta [14], the inhibition at 1 µM amounted to 60%.
In the case of `COC(=O)C1=C(C)NC(C)=C(C(=O)OC)C1c1c(-c2ccc(C(F)(F)F)cc2)nc2sccn12`, the values for the IC50 in experiment [1] and in experiment [19] were 4.6 nM and 61 nM, respectively. Moreover, the inhibition at 10 µM amounted to 67% in [2] and 96% in experiment [17]. Further, in [10], the result was inactive. Also, the Kd in [3] worked out at 3.2 µM. Besides, the inhibition in the experiment listed under Cavia porcellus [12] was determined as 69%. In addition, in the experiment on Aorta [16], the inhibition at 0.5 µM stood at 36%. Moreover, in experiment [7], the Emax turned out to be 64 ms-1. In addition, the half-maximal effective concentration (EC50) in [8] was 120 nM. Also, the inhibition at 0.1 µM in experiment [18] is 33%. The “Ratio EC50” value in [20] was 2.6.
With `CCOC(=O)C1=C(C)NC(C)=C(C(=O)OCC)C1c1c(Cl)nc2sc(C)cn12`, the results for the IC50 in experiment [1] and in experiment [19] were 57 nM and 2340 nM, respectively. In experiment [10], the outcome was inactive. Further, in experiment [3], the Kd was found to be 8.4 µM. Moreover, in [21], the inhibition at 0.1 µM turned out to be 56%. The inhibition at 5 µM in [5] came to 36%. In addition, the inhibition at 100 µM with Aorta [22] is 8%. The Emax in [7] came out at 60 ms-1. The EC50 in experiment [8] is 31 nM.
On to `O=c1c(-c2ccc(O)cc2)coc2cc(O)cc(O)c12` [GENISTEIN], for which the IC50 in experiment [1] was determined as 9950 nM. Also, the inhibition at 10 µM in experiment [2] amounted to 14%. In experiment [23], the inhibition at 5 µM was 71%. The inhibition in the experiment listed under Cavia porcellus [24] amounted to 84%. The inhibition at 50 µM in the experiment with Aorta [25] turned out to be 22%. In experiment [7], the Emax worked out at 61 ms-1. Further, the EC50 turned out to be 28 nM in experiment [8] and 44.5 µM in [26]. Further, the inhibition at 100 µM in experiment [15] is 68%.
Regarding `COC(=O)C1=C(C)NC(C)=C(C(=O)OC)C1c1ccccc1[N+](=O)[O-]` [NIFEDIPINE], the inhibition at 10 µM in experiment [2] turned out to be 62%; in experiment [17] it was 97%. For the same compound, the IC50 was 9 nM in the experiment with Aorta [11] and 96 nM in experiment [19]. In experiment [3], the Kd stood at 2.9 µM. For the same compound, the inhibition in the experiment filed under Cavia porcellus [27] amounted to 70%. Moreover, the Emax in experiment [7] came to 58 ms-1. Further, the EC50 in experiment [8] amounted to 260 nM; in experiment [26] it was 0.039 µM. Moreover, the inhibition at 0.1 µM in [18] was found to be 85%. Moreover, in the experiment with Aorta [14], the inhibition at 1 µM was 82%.
In the case of `CCOC(=O)C1=C(C)NC(C)=C(C(=O)OCC)C1c1c(C(F)(F)F)nc2sccn12`, the IC50 in experiment [1] was 14 nM; in [19], 1110 nM. For the same compound, in the experiment filed under Cavia porcellus [28], the inhibition turned out to be 90%. Moreover, in experiment [10], the result was inactive. In addition, the inhibition at 100 µM in experiment [29] came to 77%; in experiment [13], 93%; in the experiment with Aorta [22], 48%. For the same compound, in experiment [3], the Kd amounted to 19.4 µM. Besides, the inhibition at 1 µM in experiment [30] stood at 40%. Also, the Emax in [7] was found to be 60 ms-1. The EC50 in [8] came to 1070 nM.

For the origin of these results see ChEMBL document CHEMBL1811821, “Cystic fibrosis: a new target for 4-Imidazo[2,1-b]thiazole-1,4-dihydropyridines” (J Med Chem, 2011).
